Screens (PubChem BioAssay)
The list is not random: actives were taken first. Their share in the collection is about 1.9%.
ASAP1 GAP inh: blocks human ASAP1-stimulated Arf1 GTP hydrolysis | 360,000 compounds, 0.19% hits | inhibition, % at 16.5 µM | Q9ULH1 | GDP FP detection; in the data active = inhibition above about 25%;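 note: 0% = vehicle with enzyme and substrate and 100% = no enzyme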
Target sequence (Q9ULH1 325-724 limits assumed): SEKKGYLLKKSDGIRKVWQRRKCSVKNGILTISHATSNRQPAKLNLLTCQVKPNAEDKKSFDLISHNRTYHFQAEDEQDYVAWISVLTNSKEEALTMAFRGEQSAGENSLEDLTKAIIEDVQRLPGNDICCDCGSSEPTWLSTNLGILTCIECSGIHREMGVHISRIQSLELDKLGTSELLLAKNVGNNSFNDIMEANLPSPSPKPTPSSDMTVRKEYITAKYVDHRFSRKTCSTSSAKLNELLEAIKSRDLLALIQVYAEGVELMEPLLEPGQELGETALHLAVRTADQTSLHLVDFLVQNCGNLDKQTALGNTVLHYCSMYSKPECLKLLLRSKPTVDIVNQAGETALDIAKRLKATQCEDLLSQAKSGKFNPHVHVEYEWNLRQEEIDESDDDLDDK
Efflux pump mplx: blocks antifungal efflux pumps in multiplex yeast assay | inhibition, % at 10 µM | S. cerevisiae Candida pump triplex, Nile Red efflux | 330,000 compounds, 0.44% hits;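 active = plate passing quality check with inhibition over a set limit, or well fluorescence over plate mean plus 4 SD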;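 note: Nile Red retained in pooled yeast measured as flow cytometry median fluorescence; 0% = buffer negative control and 100% = Enniatin B positive control; higher means more Nile Red kept so more efflux inhibition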
ARFGAP1 inh: rat ARFGAP1 inhibition; 360,000 compounds, 0.26% hits; AID 651572; Q62848; Arfgap1-stimulated ARF1 GTP hydrolysis, GDP FP detection; inhibition, % at 16.5 µM;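 active = inhibition above a per-plate limit, mean inhibition of low control wells plus 3 SD, cut at about 25% in these data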;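 note: 0% = DMSO wells with enzyme and 100% = wells lacking Arfgap1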
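system = rat Arfgap1 catalytic domain, aa 1-136 | technique = FP, GDP Alexa 633 tracer displaced from anti-GDP antibody, 620/688 nm | compound = one concentration, 16.5 µM, DMSO 1.26% | medium = HEPES-based buffer, pH 7.5 | timing = compound-enzyme preincubation 20 min, reaction 120 min, detection 60 min, 25 °C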
FGF22 binding: FGF22 (human) thermal shift binding | Q9HCT0 | recombinant FGF22 thermal shift, SYPRO orange fluorescence; percent of sucrose octasulfate shift, DMSO zero | activity (Tm shift, normalised), % at 9.99 µM | 340,000 compounds, 1.5% hits;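 active = mean Tm shift, scaled 0 neutral to 100 positive control, at about 1.3% or above, every replicate too, limit read from the data; inconclusive = no clear call, values can overlap the other calls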
Target sequence (Q9HCT0 whole entry, looked up): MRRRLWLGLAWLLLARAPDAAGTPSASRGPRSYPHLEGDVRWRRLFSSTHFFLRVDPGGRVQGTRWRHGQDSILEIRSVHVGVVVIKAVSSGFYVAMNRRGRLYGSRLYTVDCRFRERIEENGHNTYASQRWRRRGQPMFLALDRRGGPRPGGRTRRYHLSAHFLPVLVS
Rtt109 HAT inh: inhibitors of Candida albicans Rtt109/Vps75 histone acetyltransferase | purified Rtt109/Vps75, ThioGlo CoA-SH fluorescence, 4 h | inhibition, % at 34.9 µM | 330,000 compounds, 0.16% hits;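 active = inhibition of at least 50% in every replicate; inconclusive = best replicate reaches 50% inhibition but some replicates fall short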
Starred values were filed as active, the others as inactive.

`CCO[C@@H]1OC(C(=O)O)=C[C@H](c2csc3ccccc23)[C@H]1CCCO` gave ASAP1 GAP inh 5, Efflux pump mplx 0, ARFGAP1 inh 1, FGF22 binding 0 and Rtt109 HAT inh 13.
For C=CCNc1nnc(SC2CC(=O)N(c3ccc(OC)cc3)C2=O)s1 (configuration not stated) the results were ASAP1 GAP inh 4, Efflux pump mplx 0, ARFGAP1 inh 9 and Rtt109 HAT inh 126*.
Screening CC(C)C(=O)N=C1SC2CS(=O)(=O)CC2N1Cc1ccc(Cl)cc1 (configuration not stated) returned ASAP1 GAP inh -1, Efflux pump mplx 0, ARFGAP1 inh 5, FGF22 binding 0 and Rtt109 HAT inh -10.
`Cc1ccc(NC(=O)Nc2ccc(F)cc2)cc1Cl` gave ASAP1 GAP inh -5, Efflux pump mplx 0, ARFGAP1 inh 0, FGF22 binding 43* and Rtt109 HAT inh -4.
`Cc1ccc(C(=O)NCCCNC(=O)c2ccco2)cc1` gave ASAP1 GAP inh 3, Efflux pump mplx 0, ARFGAP1 inh -4, FGF22 binding 0 and Rtt109 HAT inh 2.
For CCCOP(=O)(OCCC)c1nc(-c2ccccc2)oc1NCc1ccccc1 the results were ASAP1 GAP inh -4, Efflux pump mplx -1, ARFGAP1 inh -14, FGF22 binding 43* and Rtt109 HAT inh 10.
Screening CSc1nsc(SCC(=O)Nc2ccccc2C(=O)O)n1 returned ASAP1 GAP inh 1, Efflux pump mplx 0, ARFGAP1 inh 7, FGF22 binding 1.5* and Rtt109 HAT inh -1.
Screening C[C@H]1CN([C@@H](C)CO)C(=O)Cc2cc(NC(=O)Nc3ccc4c(c3)OCO4)ccc2O[C@@H]1CN(C)S(=O)(=O)c1ccc(F)cc1 returned FGF22 binding 0.
O=[N+]([O-])c1cccc(S(=O)(=O)N2CCN(c3ccccn3)CC2)c1 was read as ASAP1 GAP inh 14, Efflux pump mplx 0, ARFGAP1 inh -10, FGF22 binding 0 and Rtt109 HAT inh 3.
`O=C(Nc1ccc(O)c(-c2nc3ccccc3o2)c1)C1(c2ccc(Cl)cc2)CCCC1` gave ASAP1 GAP inh -14, Efflux pump mplx 0, ARFGAP1 inh -4 and Rtt109 HAT inh -99.
`CCOC(=O)c1ccc(NC(=S)NCCc2ccccc2)cc1` gave ASAP1 GAP inh 8, Efflux pump mplx 0, ARFGAP1 inh 7 and Rtt109 HAT inh 11.
Screening COC(=O)[C@]1(Cc2ccccc2)N[C@H](CN(C)C(=O)NC(C)C)[C@@H]2C(=O)N(C)C(=O)[C@@H]21 returned ASAP1 GAP inh -5, Efflux pump mplx 0, ARFGAP1 inh -3, FGF22 binding 44* and Rtt109 HAT inh -16.
For O/C=c1\ccc2cccc3nc(C(F)(F)F)nc1c23 the results were ASAP1 GAP inh 5, Efflux pump mplx 3.0*, ARFGAP1 inh 1, FGF22 binding 0 and Rtt109 HAT inh -7.
Screening CC1(C)CC2(CC(c3ccccc3F)c3cc(Cl)c(O)cc3O2)NC(=S)N1 (configuration not stated) returned ASAP1 GAP inh 9, Efflux pump mplx 0, ARFGAP1 inh -5, FGF22 binding 0 and Rtt109 HAT inh 0.
`CCOC(=O)c1c(C)n(-c2ccc(C)cc2)c2ccc(OCC(O)CNCCCO)cc12` (configuration not stated) gave ASAP1 GAP inh 5, Efflux pump mplx 0, ARFGAP1 inh 11, FGF22 binding 0 and Rtt109 HAT inh 67*.
Screening Clc1ccc(Cn2cnc3ccccc32)cc1 returned ASAP1 GAP inh 0, Efflux pump mplx 0, ARFGAP1 inh 4, FGF22 binding 43* and Rtt109 HAT inh 8.
Screening COc1ccc(S(=O)(=O)N2CCN(C(=O)COc3ccccc3)CC2)cc1 returned ASAP1 GAP inh 0, Efflux pump mplx -1, ARFGAP1 inh -1, FGF22 binding 43* and Rtt109 HAT inh 8.
For Cc1cc(N)n(-c2ccc(C(=O)O)cc2)n1 the results were ASAP1 GAP inh 2, Efflux pump mplx 0, ARFGAP1 inh 12, FGF22 binding 43* and Rtt109 HAT inh -2.
`O=C(Nc1cccc(F)c1)c1ccc(-c2ccccc2C(F)(F)F)o1` gave ASAP1 GAP inh 2, ARFGAP1 inh 2 and FGF22 binding 0.
COc1ccc(OC)c(S(=O)(=O)N2CCc3ccccc3C2)c1 was read as ASAP1 GAP inh 8, Efflux pump mplx 0, ARFGAP1 inh -3, FGF22 binding 0 and Rtt109 HAT inh -1.
Screening O=C(COC(=O)c1ccc(Br)o1)NCc1ccc(Cl)cc1 returned ASAP1 GAP inh -4, Efflux pump mplx 0, ARFGAP1 inh 4, FGF22 binding 0 and Rtt109 HAT inh 4.
`CCCCCOC(=O)c1ccc(NC(=O)c2ccco2)cc1` gave ASAP1 GAP inh -1, Efflux pump mplx 0, ARFGAP1 inh 12 and Rtt109 HAT inh 7.
For Cc1ccc(CSc2nnc(C)c(=O)[nH]2)cc1 the results were ASAP1 GAP inh -1, Efflux pump mplx 0, ARFGAP1 inh -7, FGF22 binding 43* and Rtt109 HAT inh 39.
For CO[C@H](CN(C)Cc1ccc2c(c1)OCO2)[C@H](C)CN(C(=O)c1ccccc1)[C@H](C)CO the results were FGF22 binding 0.
`Oc1cc(O)c(CN2CCOCC2)cc1CN1CCOCC1` gave ASAP1 GAP inh 8, ARFGAP1 inh 1, FGF22 binding 0 and Rtt109 HAT inh 101*.
For Cc1ccc(NS(=O)(=O)c2ccc(Cl)c(N=Nc3c(O)[nH]c(=O)[nH]c3=O)c2)cc1Cl the results were ASAP1 GAP inh -14, Efflux pump mplx 0, ARFGAP1 inh -2, FGF22 binding 0 and Rtt109 HAT inh 2.
For CCCCC(=O)OCC(=O)c1[nH]c(C)c(C(C)=O)c1C the results were ASAP1 GAP inh 2, Efflux pump mplx 0, ARFGAP1 inh 4, FGF22 binding 0 and Rtt109 HAT inh -12.
For CCCNC(=O)CCCCn1c(=S)[nH]c2c([nH]c3ccc(OC)cc32)c1=O the results were ASAP1 GAP inh 0, Efflux pump mplx 0, ARFGAP1 inh 11, FGF22 binding 43* and Rtt109 HAT inh 3.
Screening CCn1c(=O)c2sccc2n(CC(=O)NC2CCCCC2)c1=O returned ASAP1 GAP inh -9, Efflux pump mplx 0, ARFGAP1 inh -9, FGF22 binding 0 and Rtt109 HAT inh -6.
COc1ccc(NC(=O)C2=C(C)NC(=O)NC2c2cccs2)c(OC)c1 (configuration not stated) was read as ASAP1 GAP inh 5, Efflux pump mplx 0, ARFGAP1 inh 12, FGF22 binding 44* and Rtt109 HAT inh -6.
`Cc1ccccc1-n1c(SCC(=O)N2CCC(C(=O)O)CC2)nnc1-c1ccncc1` gave ASAP1 GAP inh 5, Efflux pump mplx 0, ARFGAP1 inh 12, FGF22 binding 0 and Rtt109 HAT inh -7.
`O=C(CCl)Nc1ccccc1C(=O)NCc1ccccc1` gave ASAP1 GAP inh 14, Efflux pump mplx 0, ARFGAP1 inh -8, FGF22 binding 43* and Rtt109 HAT inh -20.
Screening Cc1occc1C(=O)N/N=C/C=C/c1ccccc1 returned ASAP1 GAP inh -3, Efflux pump mplx 0, ARFGAP1 inh -10, FGF22 binding 43* and Rtt109 HAT inh 5.
